High-throughput results deposited in PubChem BioAssay by The Scripps Research Institute Molecular Screening Center.
procasp7 counter: activates human procaspase-7, counter-screen for procaspase-3 activators. P55210. recombinant procaspase-7, Ac-DEVD-pNA absorbance 405 nm; D23A/D198A/D206A triple mutant, cannot self-cleave; scale: DMSO 0, 5 µM enzyme 100. activation, % at 8.5 µM. 330,000 compounds, 0.093% hits;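 active means percent activation above the screen-wide mean plus 3 SD, cut at about 25% in these data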
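System: Procaspase-7 triple mutant (PC-7 D3A); measure: % activation from two-timepoint absorbance difference, scaled to controls; times: 1 h compound preincubation, 2 h substrate cleavage, 25 °C; also added: Ac-DEVD-pNA substrate, 400 µM as added; measured by: Epi-absorbance of released pNA at 405 nm, two timepoints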
PP5 primary: PP5 (human) phosphatase inhibition | P53041 | purified PP5c, OMFP substrate fluorescence | inhibition, % at 6.7 µM | 320,000 compounds, 0.18% hits | AID 1987;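 active means inhibition above the campaign's mean inhibition across all tested compounds plus 3 SD, cut at about 9.5% in these data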
Target sequence (P53041 whole entry, looked up): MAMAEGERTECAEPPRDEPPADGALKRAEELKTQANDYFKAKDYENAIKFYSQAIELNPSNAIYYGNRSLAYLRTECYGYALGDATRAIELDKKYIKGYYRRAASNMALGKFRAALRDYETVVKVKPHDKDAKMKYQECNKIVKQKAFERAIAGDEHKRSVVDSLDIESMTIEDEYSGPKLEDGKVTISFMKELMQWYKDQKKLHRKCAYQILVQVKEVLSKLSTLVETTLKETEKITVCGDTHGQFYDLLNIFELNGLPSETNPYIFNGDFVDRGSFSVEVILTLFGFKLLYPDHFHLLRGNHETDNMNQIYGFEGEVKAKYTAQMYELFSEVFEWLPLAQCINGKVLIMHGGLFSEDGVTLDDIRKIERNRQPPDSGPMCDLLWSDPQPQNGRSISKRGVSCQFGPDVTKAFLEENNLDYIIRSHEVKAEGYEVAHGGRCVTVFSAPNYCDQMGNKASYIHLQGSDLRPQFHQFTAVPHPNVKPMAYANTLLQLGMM
procasp3 activ: activates human procaspase-3. 330,000 compounds, 0.11% hits. AID 463141. P42574. recombinant procaspase-3 D3A, Ac-DEVD-pNA absorbance 405 nm. activation, % at 8.5 µM;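 active means activation above the mean of all tested compounds plus 3 SD, cut at about 21% in these data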
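Evaluation: percent activation relative to control range; Material: Procaspase-3 D3A mutant, all three cleavage aspartates alanine; Compound: single dose, 8.5 µM nominal compound, 0.8% DMSO; Replication: one well per compound; Signal: absorbance at 405 nm, 0 and 120 min; Schedule: 1 h preincubation plus 2 h reaction at 25 °C.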
PP1 counter: PP1-alpha (human) inhibition in PP5 counter-screen; P62136; purified PP1alpha, OMFP fluorescence; inhibition, % at 6.7 µM; 320,000 compounds, 0.9% hits;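 active means inhibition above the mean inhibition of all tested compounds plus 3 SD, computed separately for each screening campaign, cut at about 15% in these data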
procasp7 triplic: counter-screen: procaspase-7 (human) activation in triplicate; shares compounds with procasp3 activ; recombinant procaspase-7, Ac-DEVD-pNA absorbance; asp23/198/206-to-Ala mutant, cannot self-cleave; activation, % at 8.5 µM; 210 tested, under 10 active; AID 488941;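 active means mean activation above a set limit taken from an earlier procaspase-7 screen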
procasp3 conf: procaspase-3 (human) activation, confirmed; activation, % at 8.5 µM; 210 compounds, 10% hits; recombinant PC-3 D3A, Ac-DEVD-pNA absorbance 405 nm; 100% is higher-enzyme control; shares compounds with procasp3 activ;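 active means mean activation above a set limit carried over from the earlier primary screen, cut at about 22% in these data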
Numbers stand for hits; - = inactive; . = no result given. This is a sample that favours compounds with a hit; in the whole collection about 1.2% have one here.

SMILES	procasp7 counter	PP5 primary	procasp3 activ	PP1 counter	procasp7 triplic	procasp3 conf
O=C(Nc1nnc(-c2ccc(Cl)cc2)o1)Nc1ccccc1Cl	-	-	-	-	.	.
O=C(NCc1cccs1)C1CCC(=O)N(Cc2cccc(C(F)(F)F)c2)C1 (stereo unspecified)	-	-	42	-	-	-
O=C(c1ccccc1)N1CCN(c2ccc(N3CCOCC3)nn2)CC1	-	-	-	-	.	.
CCOc1ccc(NC(=O)CSc2nnnn2C2CC2)cc1S(=O)(=O)N1CCCC1	-	-	-	-	.	.
COc1ccccc1Nc1nc2c(C)cccc2cc1C#N	-	-	40	-	80	94
COc1ccc(N(CC(=O)N2CCOCC2)S(C)(=O)=O)cc1Cl	-	-	-	-	.	.
Cc1cc(NC(=O)c2ccc(Cl)cc2Cl)no1	-	-	-	-	.	.
Cc1c(CCC(=O)NCCCN2CCCC2=O)c(=O)oc2cc(O)ccc12	-	-	26	-	-	-
Cc1cccc(NC(=O)NCc2ccc3c(c2)cc(C)n3C)c1	-	-	-	-	.	.
O=C(CCN1C(=O)[C@@H]2Cc3ccccc3CN2C1=O)N[C@H](C(=O)O)c1ccccc1	-	-	-	-	.	.
Cc1ccc(NC(=O)c2sc3nc(N4CCOCC4)c4c(c3c2N)CC(C)(C)OC4)cc1	-	-	-	-	.	.
Cc1ccc(OCC(=O)NC2CCS(=O)(=O)C2)c([N+](=O)[O-])n1 (stereo unspecified)	-	-	21	-	-	-
Cc1c(Cc2ccccc2)sc(/N=C/c2ccc3ccccc3c2)c1C(N)=O	-	-	-	-	.	.
COc1ccc(C2CC(c3ccc(F)cc3)=NN2c2ccccc2)cc1OC (stereo unspecified)	-	-	-	-	.	.
Oc1ccc2ccccc2c1-c1sc(Nc2ccccc2)n[n+]1-c1ccc(F)cc1	-	-	-	-	.	.
Nc1ncnc2c1ncn2[C@@H]1O[C@H](CNC(=O)[C@@H](N)C2CCCCC2)[C@@H](O)[C@H]1O	-	.	-	.	.	.
CCc1ccc2[nH]c3nc(SCCN4CCOCC4)nnc3c2c1	-	-	-	-	.	.
C=CCN(c1ccccc1OC)S(=O)(=O)c1cccc(C(=O)OCC(=O)c2c[nH]c3ccccc23)c1	-	-	22	-	-	-
Cc1c(Cc2ccccc2)sc(/N=C/c2c(O)ccc3ccccc23)c1C(N)=O	-	-	32	-	-	26
Cc1cc(=O)oc2cc(O)ccc12	-	-	24	-	-	-
COc1ccccc1OCCCCNC(C)(C)C	-	-	26	-	-	-
CCn1ncc2c(OCc3ccc(C#N)cc3)cc(C)nc21	-	-	-	-	.	.
CCCCOn1c(C)c(C(=O)OCC)c2c3nonc3ccc21	-	-	24	-	-	25
Cc1ccsc1CN(C)C(=O)C(NC(=O)c1cccc(S(=O)(=O)N2CCOCC2)c1)C(C)C (stereo unspecified)	-	-	-	-	.	.
CCCc1ccc(OCc2ccc(C(=O)N3CCSCC3)o2)cc1	-	-	22	-	-	-
SMILES	procasp7 counter	PP5 primary	procasp3 activ	PP1 counter	procasp7 triplic	procasp3 conf
OC[C@@H]1[C@@H](c2ccc(Cl)cc2)C(c2ccc(F)cc2)=NN1c1ccccc1	-	.	24	.	-	-
COc1cc(OC)c(N(C)S(=O)(=O)c2cccc(C(=O)OCC(=O)c3c[nH]c4ccccc34)c2)cc1Cl	-	-	-	-	.	.
Cc1c(O)ccc2c(CN3CCOCC3)cc(=O)oc12	-	-	21	-	-	-
Cc1ccc(S(=O)(=O)N(CC(=O)N2CCC(C)CC2)c2ccccc2)cc1	-	-	23	-	-	-
Cc1cccc(C2=NN(c3ccccc3)[C@H](CO)[C@H]2c2ccc(F)cc2)c1	-	.	25	.	-	-
CCN1C(=O)c2cccc3c(S(=O)(=O)N(C(C)=O)c4ccc(OC(C)=O)cc4)ccc1c23	-	.	24	.	-	-
O=C1OCCN1C(=O)[C@H]1[C@H](c2ccc(Cl)cc2)C(c2cccc(Cl)c2)=NN1c1ccccc1	-	-	23	-	-	-
O=c1cc(O)c2ccc(O)cc2o1	-	-	-	-	.	.
Cc1ccc(NS(=O)(=O)c2cc([N+](=O)[O-])ccc2NNC(=S)Nc2cc(C)ccc2C)c(C)c1	-	-	-	-	.	.
CCCCOn1c(C)c(C(=O)OCC)c2c3no[n+]([O-])c3ccc21	-	-	-	-	.	.
O=C(Nc1ccc2oc(-c3ccccc3Cl)nc2c1)c1cncc(Br)c1	-	-	-	-	.	.
CC1(C)Cc2c(c(N3CCCC3)nc3sc(C(=O)Nc4ccccc4)c(N)c23)CO1	-	-	23	-	39	68
O=C(CCNS(=O)(=O)c1cccc2nsnc12)N1CC(=O)N(CCc2ccccc2)C(=O)C1	-	-	24	-	-	-
CCN1C(=NCCOC)N[C@@H](c2ccccc2)[C@H](C(=O)OC)[C@H]1C	-	.	-	.	.	.
CCCCn1c(N)c(N(CC(C)C)C(=O)C2CC(=O)N(c3ccc(C)cc3)C2)c(=O)[nH]c1=O (stereo unspecified)	-	-	22	-	-	-
Cc1cccc(C2=NN(c3ccc(Br)cc3)[C@@H](C(=O)N3CCOC3=O)[C@@H]2c2ccc(Cl)cc2)c1	-	.	23	.	-	-
NS(=O)(=O)c1ccc(CCNC(=O)COC(=O)/C=C/c2cc(Br)ccc2F)cc1	-	.	-	.	.	.
N#Cc1ccc(/C=C\c2nccc3c2[nH]c2ccccc23)cc1	-	-	48	-	-	-
COc1ccccc1CNC(=O)CSc1nc2nc(C)cc(C)n2n1	-	-	-	-	.	.
O=C(Nc1ccc2c(c1)oc1ccccc12)c1ccc2c(c1)OCO2	-	-	-	-	.	.
CCCCn1cnc2c(c(-c3ccccc3)c(-c3ccccc3)n2Cc2ccco2)c1=N	-	-	-	-	.	.
O=C1OCCN1C(=O)[C@H]1[C@H](c2ccc(Cl)cc2)C(c2ccccc2)=NN1c1ccc(Br)cc1	-	.	28	.	-	-
O=C(Cc1c(F)cccc1Cl)NNC(=O)c1ccncc1	-	-	-	-	.	.
O=C(CN1C(=O)c2cccc3cccc1c23)NCc1ccc2c(c1)OCO2	-	-	29	-	-	-
CCn1c(SC(C)C(=O)NCC2CCCO2)nc2ccccc21 (stereo unspecified)	-	-	39	-	-	-
C=CCSC1=N/C(=C\c2sccc2C)C(=O)S1	-	-	59	-	-	-
C#CCOCCOCCOCCNc1nc(N2CCN(C(=O)CCCCCCCCCCNC(=O)[C@H]([C@@H](C)CC)n3cc(CCCCCN)nn3)CC2)nc(N2CCN(C(=O)CCCCCCCCCCNC(=O)[C@H](CCCCN)n3cc(CCCC(=O)O)nn3)CC2)n1	-	-	-	-	.	.
CC(C)c1ccc(-n2nc3ccc(N)cc3n2)cc1	-	-	31	-	-	-
CCOP(=O)(OCC)c1nc(-c2cccc3ccccc23)oc1NCc1ccccc1	-	-	-	-	.	.
